Laboratory results as given in ChEMBL document CHEMBL3351260, “A new efficient route to 7-aryl-6-fluoro-8-nitroquinolones as potent antibacterial agents” (2014).
Converted amounts (≈) assume the structure as drawn. The source made the active and inactive calls. No cut-off for these calls is given here.

system: Bacillus spizizenii; assay: Antimicrobial activity against Bacillus subtilis ATCC 6633 after 24 hrs by two-fold broth dilution method; type: functional; details: ATCC 6633, 24 h
Method in brief: (§1)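 Bacteria were cultivated on Mueller Hinton medium and inoculated at 5·10⁵ bacteria/mL. Compounds were dissolved in DMSO, with DMSO loaded as the negative control. Samples were incubated at 37 °C for 24 h. The dilution susceptibility method followed the NCCLS standard for aerobically growing bacteria.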

Row | SMILES | MIC [ng/mL]
1 | O=C(O)c1cn(C2CC2)c2c([N+](=O)[O-])c(-c3ccc(F)cc3)c(F)cc2c1=O | 15 (≈ 0.0388 µM)
2 | COc1ccc(-c2c(F)cc3c(=O)c(C(=O)O)cn(C4CC4)c3c2[N+](=O)[O-])cc1 | 30 (≈ 0.0753 µM)
3 | COc1c(C)cc(-c2c(F)cc3c(=O)c(C(=O)O)cn(C4CC4)c3c2[N+](=O)[O-])cc1C | 0.07 (≈ 0.000164 µM)

Next, values leading:

Row | MIC [ng/mL] | SMILES
4 | 15 (≈ 0.0392 µM) | Cc1ccc(-c2c(F)cc3c(=O)c(C(=O)O)cn(C4CC4)c3c2[N+](=O)[O-])cc1
5 | 15 (≈ 0.0407 µM) | O=C(O)c1cn(C2CC2)c2c([N+](=O)[O-])c(-c3ccccc3)c(F)cc2c1=O

system: Staphylococcus aureus; assay: Antimicrobial activity against Staphylococcus aureus ATCC 6538 after 24 hrs by two-fold broth dilution method; type: functional; details: ATCC 6538, 24 h; method in brief: as §1

Row | SMILES | MIC [ng/mL]
6 | O=C(O)c1cn(C2CC2)c2c([N+](=O)[O-])c(-c3ccc(F)cc3)c(F)cc2c1=O | 150 (≈ 0.388 µM)
7 | COc1ccc(-c2c(F)cc3c(=O)c(C(=O)O)cn(C4CC4)c3c2[N+](=O)[O-])cc1 | 150 (≈ 0.377 µM)
8 | COc1c(C)cc(-c2c(F)cc3c(=O)c(C(=O)O)cn(C4CC4)c3c2[N+](=O)[O-])cc1C | 3 (≈ 0.00704 µM)

Next, values leading:

Row | MIC [ng/mL] | SMILES
9 | 150 (≈ 0.392 µM) | Cc1ccc(-c2c(F)cc3c(=O)c(C(=O)O)cn(C4CC4)c3c2[N+](=O)[O-])cc1
10 | 150 (≈ 0.407 µM) | O=C(O)c1cn(C2CC2)c2c([N+](=O)[O-])c(-c3ccccc3)c(F)cc2c1=O

system: Escherichia coli; assay: Antimicrobial activity against Escherichia coli ATCC 8739 after 24 hrs by two-fold broth dilution method; type: functional; details: ATCC 8739, 24 h; method in brief: as §1

Row | SMILES | MIC [ng/mL]
11 | O=C(O)c1cn(C2CC2)c2c([N+](=O)[O-])c(-c3ccc(F)cc3)c(F)cc2c1=O | 3000 (≈ 7.77 µM)
12 | COc1ccc(-c2c(F)cc3c(=O)c(C(=O)O)cn(C4CC4)c3c2[N+](=O)[O-])cc1 | 25000 (≈ 62.8 µM)
13 | COc1c(C)cc(-c2c(F)cc3c(=O)c(C(=O)O)cn(C4CC4)c3c2[N+](=O)[O-])cc1C | 25000 (≈ 58.6 µM)

Next, values leading:

Row | MIC [ng/mL] | SMILES
14 | 3000 (≈ 7.85 µM) | Cc1ccc(-c2c(F)cc3c(=O)c(C(=O)O)cn(C4CC4)c3c2[N+](=O)[O-])cc1
15 | 3000 (≈ 8.15 µM) | O=C(O)c1cn(C2CC2)c2c([N+](=O)[O-])c(-c3ccccc3)c(F)cc2c1=O

system: Haemophilus influenzae; assay: Antimicrobial activity against Haemophilus influenzae ATCC 19418 after 24 hrs by two-fold broth dilution method; type: functional; details: ATCC 19418, 24 h; method in brief: as §1

Row | SMILES | MIC [ng/mL]
16 | O=C(O)c1cn(C2CC2)c2c([N+](=O)[O-])c(-c3ccc(F)cc3)c(F)cc2c1=O | 70 (≈ 0.181 µM)
17 | COc1ccc(-c2c(F)cc3c(=O)c(C(=O)O)cn(C4CC4)c3c2[N+](=O)[O-])cc1 | 150 (≈ 0.377 µM)
18 | COc1c(C)cc(-c2c(F)cc3c(=O)c(C(=O)O)cn(C4CC4)c3c2[N+](=O)[O-])cc1C | 15 (≈ 0.0352 µM)

Further lines, results first:

Row | MIC [ng/mL] | SMILES
19 | 30 (≈ 0.0785 µM) | Cc1ccc(-c2c(F)cc3c(=O)c(C(=O)O)cn(C4CC4)c3c2[N+](=O)[O-])cc1
20 | 150 (≈ 0.407 µM) | O=C(O)c1cn(C2CC2)c2c([N+](=O)[O-])c(-c3ccccc3)c(F)cc2c1=O

system: Saccharomyces cerevisiae; assay: Antimicrobial activity against Saccharomyces cerevisiae ATCC 9763 up to 100 ug/ml after 48 hrs by two-fold broth dilution method; type: functional, organism-based; details: not given
Method in brief: (§2)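 Fungi (yeasts C. tropicalis and S. cerevisiae, mould A. niger) grown in Sabouraud dextrose broth. Inoculum was 1·10³ fungi/mL. Compounds were dissolved in DMSO, which was also loaded as the negative control. Incubation was 30 °C for 48 h. The broth dilution method followed NCCLS reference methods for yeasts and filamentous fungi.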

Row | SMILES | Activity
21 | O=C(O)c1cn(C2CC2)c2c([N+](=O)[O-])c(-c3ccc(F)cc3)c(F)cc2c1=O | inactive
22 | COc1ccc(-c2c(F)cc3c(=O)c(C(=O)O)cn(C4CC4)c3c2[N+](=O)[O-])cc1 | inactive
23 | Cc1ccc(-c2c(F)cc3c(=O)c(C(=O)O)cn(C4CC4)c3c2[N+](=O)[O-])cc1 | inactive
24 | O=C(O)c1cn(C2CC2)c2c([N+](=O)[O-])c(-c3ccccc3)c(F)cc2c1=O | inactive
25 | Clc1ccc(COC(Cn2ccnc2)c2ccc(Cl)cc2Cl)c(Cl)c1 (stereo unspecified) [MICONAZOLE] | inactive
26 | COc1c(C)cc(-c2c(F)cc3c(=O)c(C(=O)O)cn(C4CC4)c3c2[N+](=O)[O-])cc1C | inactive

system: Candida tropicalis; assay: Antimicrobial activity against Candida tropicalis ATCC 1369 up to 100 ug/ml after 48 hrs by two-fold broth dilution method; type: functional, organism-based; details: not given; method in brief: as §2

Row | SMILES | Activity
27 | O=C(O)c1cn(C2CC2)c2c([N+](=O)[O-])c(-c3ccc(F)cc3)c(F)cc2c1=O | inactive
28 | COc1ccc(-c2c(F)cc3c(=O)c(C(=O)O)cn(C4CC4)c3c2[N+](=O)[O-])cc1 | inactive
29 | Cc1ccc(-c2c(F)cc3c(=O)c(C(=O)O)cn(C4CC4)c3c2[N+](=O)[O-])cc1 | inactive
30 | O=C(O)c1cn(C2CC2)c2c([N+](=O)[O-])c(-c3ccccc3)c(F)cc2c1=O | inactive
31 | Clc1ccc(COC(Cn2ccnc2)c2ccc(Cl)cc2Cl)c(Cl)c1 (stereo unspecified) [MICONAZOLE] | inactive
32 | COc1c(C)cc(-c2c(F)cc3c(=O)c(C(=O)O)cn(C4CC4)c3c2[N+](=O)[O-])cc1C | inactive

system: Aspergillus niger; assay: Antimicrobial activity against Aspergillus niger ATCC 6275 up to 100 ug/ml after 48 hrs by two-fold broth dilution method; type: functional, organism-based; details: not given; method in brief: as §2

Row | SMILES | Activity
33 | O=C(O)c1cn(C2CC2)c2c([N+](=O)[O-])c(-c3ccc(F)cc3)c(F)cc2c1=O | inactive
34 | COc1ccc(-c2c(F)cc3c(=O)c(C(=O)O)cn(C4CC4)c3c2[N+](=O)[O-])cc1 | inactive
35 | Cc1ccc(-c2c(F)cc3c(=O)c(C(=O)O)cn(C4CC4)c3c2[N+](=O)[O-])cc1 | inactive
36 | O=C(O)c1cn(C2CC2)c2c([N+](=O)[O-])c(-c3ccccc3)c(F)cc2c1=O | inactive
37 | Clc1ccc(COC(Cn2ccnc2)c2ccc(Cl)cc2Cl)c(Cl)c1 (stereo unspecified) [MICONAZOLE] | inactive
38 | COc1c(C)cc(-c2c(F)cc3c(=O)c(C(=O)O)cn(C4CC4)c3c2[N+](=O)[O-])cc1C | inactive

system: Candida tropicalis; assay: Antimicrobial activity against Candida tropicalis ATCC 1369 after 48 hrs by two-fold broth dilution method; type: functional; details: ATCC 1369, 48 h; method in brief: as §2

Row | MIC [ng/mL] | SMILES
39 | 6000 (≈ 14.4 µM) | Clc1ccc(COC(Cn2ccnc2)c2ccc(Cl)cc2Cl)c(Cl)c1 (stereo unspecified) [MICONAZOLE]

system: Aspergillus niger; assay: Antimicrobial activity against Aspergillus niger ATCC 6275 after 48 hrs by two-fold broth dilution method; type: functional; details: ATCC 6275, 48 h; method in brief: as §2

Row | MIC [ng/mL] | SMILES
40 | 3000 (≈ 7.21 µM) | Clc1ccc(COC(Cn2ccnc2)c2ccc(Cl)cc2Cl)c(Cl)c1 (stereo unspecified) [MICONAZOLE]

system: Saccharomyces cerevisiae; assay: microbe, parasite or virus in culture; details: ATCC 9763, 48 h

Row | MIC [ng/mL] | SMILES
41 | 12000 (≈ 28.8 µM) | Clc1ccc(COC(Cn2ccnc2)c2ccc(Cl)cc2Cl)c(Cl)c1 (stereo unspecified) [MICONAZOLE]
